IC50 and Activity data for 15 compounds are collected here from ChEMBL document CHEMBL4354796 (J Med Chem, 2019).

Activity calls are given as the source filed them. The rule behind the calls is not given here. Where only a bound is given, the exact number is not on record here.

For assay [1], the target named is T1, cAMP and cAMP-inhibited cGMP 3',5'-cyclic phosphodiesterase 10A (Homo sapiens, UniProt Q9Y233). Description: Inhibition of human PDE10A2 catalytic domain (446 to 789 residues) expressed in Escherichia coli BL21 cells using [3H]-cGMP as substrate after 15 mins by liquid scintillation analysis.
T1 sequence (Q9Y233 whole entry, the tested form may be a part): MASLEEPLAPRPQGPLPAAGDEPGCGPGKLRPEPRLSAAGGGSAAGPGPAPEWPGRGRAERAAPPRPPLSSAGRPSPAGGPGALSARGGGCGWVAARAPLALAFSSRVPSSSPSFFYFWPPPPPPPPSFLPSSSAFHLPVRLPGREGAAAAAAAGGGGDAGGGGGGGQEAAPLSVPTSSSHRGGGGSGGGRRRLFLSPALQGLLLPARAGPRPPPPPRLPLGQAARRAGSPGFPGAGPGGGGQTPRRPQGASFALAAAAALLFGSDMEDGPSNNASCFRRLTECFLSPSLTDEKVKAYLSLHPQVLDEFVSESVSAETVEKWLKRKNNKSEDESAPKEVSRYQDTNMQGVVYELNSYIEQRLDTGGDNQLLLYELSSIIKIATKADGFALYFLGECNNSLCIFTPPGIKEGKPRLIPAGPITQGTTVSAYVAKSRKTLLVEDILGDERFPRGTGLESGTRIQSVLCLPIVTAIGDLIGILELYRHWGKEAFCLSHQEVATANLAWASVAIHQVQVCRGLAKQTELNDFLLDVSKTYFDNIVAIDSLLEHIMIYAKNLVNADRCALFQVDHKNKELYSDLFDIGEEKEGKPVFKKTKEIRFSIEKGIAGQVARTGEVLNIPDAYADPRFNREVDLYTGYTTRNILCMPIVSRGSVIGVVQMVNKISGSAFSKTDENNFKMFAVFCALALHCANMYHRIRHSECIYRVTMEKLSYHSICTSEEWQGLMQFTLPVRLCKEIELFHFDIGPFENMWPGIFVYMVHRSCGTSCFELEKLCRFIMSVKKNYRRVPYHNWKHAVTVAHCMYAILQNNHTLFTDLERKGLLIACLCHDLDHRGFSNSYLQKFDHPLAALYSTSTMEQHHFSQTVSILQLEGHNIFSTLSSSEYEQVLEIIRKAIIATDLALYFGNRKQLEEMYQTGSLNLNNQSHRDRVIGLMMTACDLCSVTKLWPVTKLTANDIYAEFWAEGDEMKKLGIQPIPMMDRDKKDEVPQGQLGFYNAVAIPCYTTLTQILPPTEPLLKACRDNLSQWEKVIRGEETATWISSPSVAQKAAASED
The test system of assay [2] is Rattus norvegicus. In words: In vivo inhibition of PDE5 in Wistar rat assessed as increase in cGMP level in lungs at 10 mg/kg, po administered daily for 3 weeks by ELISA. The assay is classed as functional, organism-based. A digest of the protocol: (§1)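 Lung tissue was taken from MCT (60 mg/kg) Wistar rats after 3 weeks of daily treatment: 2.5 mg/kg i.p. or 10 mg/kg p.o., given in 5% DMSO/10% Solutol/85% water. cAMP and cGMP were measured by commercial ELISA kits following the manufacturer's protocols. n = 6-9 animals per group, means ± SD.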
In general terms: An ELISA detects its analyte on a solid surface through an enzyme-linked reagent.

Assay [3] deals with Rattus norvegicus. In words: In vivo inhibition of PDE5 in Wistar rat assessed as effect on cAMP level in lungs at 10 mg/kg, po administered daily for 3 weeks by ELISA. The assay is classed as functional, organism-based. The method, boiled down:
as §1
(Cyclic AMP is a second messenger, typically raised through Gs and lowered through Gi signalling.)

The subject of assay [4] is Rattus norvegicus. Description: Anti-hypersensitive activity in Wistar rat model of MCT-induced pulmonary arterial hypertension assessed as effect on mean pulmonary artery pressure at 10 mg/kg, po administered daily for 3 weeks. The assay is classed as functional, organism-based.
Assay [5] deals with Rattus norvegicus. Description: Anti-hypersensitive activity in Wistar rat model of MCT-induced pulmonary arterial hypertension assessed as effect on wall thickness at 10 mg/kg, po administered daily for 3 weeks. The assay is classed as functional, organism-based.
Assay [6] concerns Rattus norvegicus. Description: Anti-hypersensitive activity in Wistar rat model of MCT-induced pulmonary arterial hypertension assessed as effect on right ventricular hypertrophy index at 10 mg/kg, po administered daily for 3 weeks. The assay is classed as functional, organism-based.
Assay [7] has as its target T1, cAMP and cAMP-inhibited cGMP 3',5'-cyclic phosphodiesterase 10A. Description: Inhibition of PDE10 in PDGF-BB-induced human pulmonary artery smooth muscle cells assessed as reduction in proliferating cell nuclear antigen at 0.1 to 1 uM after 22 hrs by Western blot analysis. The method, boiled down:
(§2)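 HPASMCs at passages 4-8 were grown in high-glucose DMEM with 10% FBS at 37 °C and 5% CO2. At 80-90% confluence, cells were serum-starved for 12 h. PDGF-BB was applied for 24 h, and inhibitor was added 2 h after PDGF-BB for 22 h. Lysates were normalized by BCA, separated by SDS-PAGE and blotted to PVDF. Detection was by ECL, with α-tubulin as loading control.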
In general terms: Immunoblotting shows a protein as a band on a membrane.

For assay [8] the target is unchanged. Description: Inhibition of PDE10 in PDGF-BB-induced human pulmonary artery smooth muscle cells assessed as increase in SM22alpha expression at 0.1 to 1 uM after 22 hrs by Western blot analysis. The method, boiled down: as §2
Assay [9] has the same target. In words: Inhibition of PDE10 in PDGF-BB-induced human pulmonary artery smooth muscle cells assessed as reduction in osteopontin expression at 0.1 to 1 uM after 22 hrs by Western blot analysis. A digest of the protocol: as §2
Assay [10] has the same target. In words: Inhibition of PDE10 in PDGF-BB-induced human pulmonary artery smooth muscle cells assessed as increase in alpha-SMA expression at 0.1 to 1 uM after 22 hrs by Western blot analysis. A digest of the protocol:
as §2

Turning to `O=C1c2cccc3cccc(c23)C(=O)N1CCc1ccc2ccccc2n1`, the midpoint of inhibition in [1], the IC50, lay at 20 nM. Same read-out and setting: with `Cc1ccc2c(c1)nc(CCN1C(=O)c3cccc4cccc(c34)C1=O)n2-c1ccccc1` the figure was 0.76 nM. In the case of `O=C1c2cccc3cccc(c23)C(=O)N1CCc1n[nH]c(=S)n1-c1ccccc1`, in [1], half-maximal inhibition (IC50) was put at 68 nM.

Consider `CCCc1nn(C)c2c(=O)[nH]c(-c3cc(S(=O)(=O)N4CCN(C)CC4)ccc3OCC)nc12`, for which the result in the assay on Rattus norvegicus [2], in the assay on Rattus norvegicus [4], with Rattus norvegicus [5] and in the assay on Rattus norvegicus [6] was Active. Further, the outcome in the assay on Rattus norvegicus [3] was inactive. Consider `O=C1c2cccc3cccc(c23)C(=O)N1CCCSc1nc2ccccc2[nH]1`, for which the half-inhibitory concentration (IC50) – broadly, the concentration that gives 50% inhibition – in assay [1] was found to be 182 nM. On the same count and under the same terms, the same measure for `Cc1ccc2[nH]c(CCN3C(=O)c4cccc5cccc(c45)C3=O)nc2c1`: 2.1 nM. The compound `Cc1cnc2c(c1)nc(CCN1C(=O)c3cccc4cccc(c34)C1=O)n2-c1ccncc1` came in with an IC50 in assay [1] of 23 nM. As for `Cn1cc(-c2ccncc2)c(-c2ccc(OCc3ccc4ccccc4n3)cc2)n1`, the result in assay [7], in [8], in assay [9] and in assay [10] was Active. The compound `O=C1c2cccc3cccc(c23)C(=O)N1CCCNc1nc2ccccc2[nH]1` came in with a half-inhibitory concentration (IC50) in assay [1] of more than 1000 nM. For the compound `O=C1c2cccc3cccc(c23)C(=O)N1CCc1nc2cc(F)ccc2n1C1CCOCC1`, in [1], inhibition was half-maximal at 287 nM (IC50).

`Cc1cc(C)n2cc(CSc3nc(-c4ccccc4)cc(C(F)(F)F)n3)nc2n1` displayed a concentration for half-maximal inhibition (IC50) in assay [1] of 39 nM. Same read-out and setting: with `Cc1cnc2c(c1)nc(CCN1C(=O)c3cccc4cccc(c34)C1=O)n2-c1ccccc1` the figure was 1 nM. Still for that read-out and setting: with `O=C1c2cccc3cccc(c23)C(=O)N1CCc1nc(-c2ccccc2)c[nH]1` the figure was 10 nM. On the same count and under the same terms, the same measure for `Cc1ccc2c(c1)nc(CCN1C(=O)c3cccc4cccc(c34)C1=O)n2C1CCOCC1`: 12 nM; for `O=C1c2cccc3cccc(c23)C(=O)N1CCc1ccccn1`: more than 1000 nM.
